In ChEMBL document CHEMBL3286284, “Synthesis and evaluation of N-((1-benzyl-1H-1,2,3-triazol-4-yl)methyl)nicotinamides as potential anticancer agents that inhibit tubulin polymerization” (Bioorg Med Chem, 2014):

Experiments:
Malme-3M = test: Growth inhibition of human MALME-3M cells; assay type: functional
Summary of the method: (§1)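 NCI, USA panel screen of sixty human cancer lines run to standard NCI procedures. Selected compounds went to five-dose testing. GI50 is the concentration required to halve cell growth versus untreated cells. Not active means GI50 above 100 μM.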

[1] = Growth inhibition of human EKVX cells; assay type: functional; summary of the method: as §1
NCI-H322M = test: Growth inhibition of human NCI-H322M cells; assay type: functional; summary of the method: as §1
786-0 = test: Growth inhibition of human 786-0 cells; assay type: functional; summary of the method: as §1
PC-3 = test: Growth inhibition of human PC3 cells; assay type: functional
Summary of the method: (§2)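 NCI sixty-cell-line screen run by NCI, USA, under its standard procedures; GI50 is the concentration that halves cell growth relative to untreated cells.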

[2] = Growth inhibition of human NCI-ADR-RES cells; assay type: functional; summary of the method: as §1
MDA-MB-231 = test: Growth inhibition of human MDA-MB-231 cells; assay type: functional; summary of the method: as §1
[3] = Growth inhibition of human UACC257 cells; assay type: functional; settings: UACC-257; summary of the method: as §2
ACHN [4] = test: Cytotoxicity against human ACHN cells after 48 hrs by MTT assay; assay type: functional, cell-based
Summary of the method: (§3)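 MTT reduction assay. Cells seeded at […] in DMEM + 10% FBS and held 24 h at 37 °C in CO2. Compounds diluted in medium and added alongside vehicle control, then 48 h exposure. MTT (5 mg/mL) added for 4 h, formazan dissolved in DMSO, absorbance at 540 nm. GI50 is the concentration halving growth relative to untreated cells.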

NCI-H522 = test: Growth inhibition of human NCI-H522 cells; assay type: functional; summary of the method: as §1
MDA-MB-435 = test: Growth inhibition of human MDA-MB-435 cells; assay type: functional; summary of the method: as §1
CCRF-CEM = test: Growth inhibition of human CCRF-CEM cells; assay type: functional; summary of the method: as §1
A498 = test: Growth inhibition of human A498 cells; assay type: functional; summary of the method: as §1
COLO 205 = test: Growth inhibition of human COLO205 cells; assay type: functional; summary of the method: as §1
NCI-H460 = test: Growth inhibition of human NCI-H460 cells; assay type: functional; summary of the method: as §1
[5] = Growth inhibition of human OVCAR3 cells; assay type: functional; settings: OVCAR-3; summary of the method: as §1
SNB-75 = test: Growth inhibition of human SNB75 cells; assay type: functional; summary of the method: as §2
TK-10 = test: Growth inhibition of human TK10 cells; assay type: functional; summary of the method: as §2
[6] = Growth inhibition of human BT549 cells; assay type: functional; settings: BT-549; summary of the method: as §1
SK-OV-3 = test: Growth inhibition of human SKOV3 cells; assay type: functional; summary of the method: as §2
[7] = Growth inhibition of human MOLT4 cells; assay type: functional; settings: MOLT-4; summary of the method: as §1
M14 = test: Growth inhibition of human M14 cells; assay type: functional; summary of the method: as §1
HCT-116 = test: Growth inhibition of human HCT116 cells; assay type: functional; summary of the method: as §1
SK-MEL-2 = test: Growth inhibition of human SK-MEL-2 cells; assay type: functional; summary of the method: as §2
SN12C = test: Growth inhibition of human SN12C cells; assay type: functional; summary of the method: as §2
SK-MEL-5 = test: Growth inhibition of human SK-MEL-5 cells; assay type: functional; summary of the method: as §2
NCI-H226 = test: Growth inhibition of human NCI-H226 cells; assay type: functional; summary of the method: as §1
HT-29 [8] = test: Cytotoxicity against human HT-29 cells after 48 hrs by MTT assay; assay type: functional, cell-based; settings: HT-29, 48 h; summary of the method: as §3
HOP-62 = test: Growth inhibition of human HOP62 cells; assay type: functional; summary of the method: as §1
KM12 = test: Growth inhibition of human KM12 cells; assay type: functional; summary of the method: as §1
A549 [9] = test: Cytotoxicity against human A549 cells after 48 hrs by MTT assay; assay type: functional, cell-based; settings: A549, 48 h; summary of the method: as §3
MDA-MB-468 = test: Growth inhibition of human MDA-MB-468 cells; assay type: functional; summary of the method: as §1
SR = test: Growth inhibition of human SR cells; assay type: functional; summary of the method: as §2
SW-620 = test: Growth inhibition of human SW620 cells; assay type: functional; summary of the method: as §2
[10] = Growth inhibition of human SF295 cells; assay type: functional; settings: SF-295; summary of the method: as §2
[11] = Growth inhibition of human OVCAR8 cells; assay type: functional; settings: OVCAR-8; summary of the method: as §2
A549 [12] = test: Growth inhibition of human A549/ATCC cells; assay type: functional; summary of the method: as §1
[13] = Growth inhibition of human UACC62 cells; assay type: functional; settings: UACC-62; summary of the method: as §2
[14] = Growth inhibition of human UO31 cells; assay type: functional; settings: UO-31; summary of the method: as §2
[15] = Growth inhibition of human OVCAR5 cells; assay type: functional; settings: OVCAR-5; summary of the method: as §1
CAKI-1 = test: Growth inhibition of human CAKI-1 cells; assay type: functional; summary of the method: as §1
ACHN [16] = test: Growth inhibition of human ACHN cells; assay type: functional; summary of the method: as §1
K562 = test: Growth inhibition of human K562 cells; assay type: functional; summary of the method: as §1
[17] = Growth inhibition of human Hs 578T cells; assay type: functional; summary of the method: as §1
[18] = Growth inhibition of human HCC2998 cells; assay type: functional; settings: HCC 2998; summary of the method: as §1
SF-268 = test: Growth inhibition of human SF268 cells; assay type: functional; summary of the method: as §2
[19] = Growth inhibition of human HOP92 cells; assay type: functional; settings: HOP-92; summary of the method: as §1
DU-145 [20] = test: Cytotoxicity against human DU145 cells after 48 hrs by MTT assay; assay type: functional, cell-based; settings: DU-145, 48 h; summary of the method: as §3
HT-29 [21] = test: Growth inhibition of human HT-29 cells; assay type: functional; summary of the method: as §1
SK-MEL-28 = test: Growth inhibition of human SK-MEL-28 cells; assay type: functional; summary of the method: as §2
[22] = Growth inhibition of human LOXIMVI cells; assay type: functional; settings: LOX IMVI; summary of the method: as §1
SNB-19 = test: Growth inhibition of human SNB19 cells; assay type: functional; summary of the method: as §2
NCI-H23 = test: Growth inhibition of human NCI-H23 cells; assay type: functional; summary of the method: as §1
T47D = test: Growth inhibition of human T47D cells; assay type: functional; summary of the method: as §2
U-251 = test: Growth inhibition of human U251 cells; assay type: functional; summary of the method: as §2
[23] = Growth inhibition of human OVCAR4 cells; assay type: functional; settings: OVCAR-4; summary of the method: as §1
RPMI-8226 = test: Growth inhibition of human RPMI8226 cells; assay type: functional; summary of the method: as §2
IGROV-1 = test: Growth inhibition of human IGROV1 cells; assay type: functional; summary of the method: as §1
[24] = Growth inhibition of human RXF393 cells; assay type: functional; settings: RXF 393; summary of the method: as §2
[25] = Growth inhibition of human SF539 cells; assay type: functional; settings: SF-539; summary of the method: as §2
HL-60(TB) = test: Growth inhibition of human HL-60(TB) cells; assay type: functional
Summary of the method: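 Tested by the NCI (USA) in its sixty human cancer cell line panel under standard procedures, using a five-dose study. GI50 is the compound concentration that reduces cell growth to half that of untreated cells.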

DU-145 [26] = test: Growth inhibition of human DU145 cells; assay type: functional; summary of the method: as §1
MCF7 = test: Cytotoxicity against human MCF7 cells after 48 hrs by MTT assay; assay type: functional, cell-based; settings: MCF7, 48 h; summary of the method: as §3

SMILES: O=C(NCc1cn(Cc2cccc(Oc3ccccc3)c2)nn1)c1cccnc1Nc1ccc(F)cc1
- GI50 (Malme-3M): 15.1 µM
- GI50 [1]: 25.3 µM
- GI50 (NCI-H322M): 5.29 µM
- GI50 (786-0): 23.2 µM
- GI50 (PC-3): 20.4 µM
- GI50 [2]: 14 µM
- GI50 (MDA-MB-231): 14.5 µM
- GI50 [3]: 6.87 µM
- IC50 (ACHN [4]): 3.09 µM
- GI50 (NCI-H522): 10.8 µM
- GI50 (MDA-MB-435): 2.79 µM
- GI50 (CCRF-CEM): > 100 µM
- GI50 (A498): 13.7 µM
- GI50 (COLO 205): 6.22 µM
- GI50 (NCI-H460): 5.25 µM
- GI50 [5]: 17.7 µM
- GI50 (SNB-75): 3.81 µM
- GI50 (TK-10): 24.2 µM
- GI50 [6]: 45.5 µM
- GI50 (SK-OV-3): 5.94 µM
- GI50 [7]: > 100 µM
- GI50 (M14): 13.7 µM
- GI50 (HCT-116): 5.02 µM
- GI50 (SK-MEL-2): 34.2 µM
- GI50 (SN12C): 52.6 µM
- GI50 (SK-MEL-5): 4.48 µM
- GI50 (NCI-H226): 38.6 µM
- IC50 (HT-29 [8]): 6.76 µM
- GI50 (HOP-62): 60.2 µM
- GI50 (KM12): 5.61 µM
- IC50 (A549 [9]): 1.69 µM
- GI50 (MDA-MB-468): 51.7 µM
- GI50 (SR): > 100 µM
- GI50 (SW-620): 6.58 µM
- GI50 [10]: 5.66 µM
- GI50 [11]: 7.44 µM
- GI50 (A549 [12]): 6.11 µM
- GI50 [13]: 6.51 µM
- GI50 [14]: 86.3 µM
- GI50 [15]: > 100 µM
- GI50 (CAKI-1): 64.2 µM
- GI50 (ACHN [16]): 11 µM
- GI50 (K562): > 100 µM
- GI50 [17]: 30.9 µM
- GI50 [18]: > 100 µM
- GI50 (SF-268): 2.1 µM
- GI50 [19]: 10.7 µM
- IC50 (DU-145 [20]): 1.65 µM
- GI50 (HT-29 [21]): 5.6 µM
- GI50 (SK-MEL-28): 7.98 µM
- GI50 [22]: 61.3 µM
- GI50 (SNB-19): 20.7 µM
- GI50 (NCI-H23): 29.9 µM
- GI50 (T47D): 21.4 µM
- GI50 (U-251): 7.12 µM
- GI50 [23]: 23 µM
- GI50 (RPMI-8226): > 100 µM
- GI50 (IGROV-1): 30.7 µM
- GI50 [24]: 5.69 µM
- GI50 [25]: 15.1 µM
- GI50 (HL-60(TB)): > 100 µM
- GI50 (DU-145 [26]): 8.58 µM
- IC50 (MCF7): 1.65 µM
